Published values pooled from the literature.
Target: 5-hydroxytryptamine receptor 1A (HTR1A, Homo sapiens, UniProt P08908)
One construct used (P08908 1-422): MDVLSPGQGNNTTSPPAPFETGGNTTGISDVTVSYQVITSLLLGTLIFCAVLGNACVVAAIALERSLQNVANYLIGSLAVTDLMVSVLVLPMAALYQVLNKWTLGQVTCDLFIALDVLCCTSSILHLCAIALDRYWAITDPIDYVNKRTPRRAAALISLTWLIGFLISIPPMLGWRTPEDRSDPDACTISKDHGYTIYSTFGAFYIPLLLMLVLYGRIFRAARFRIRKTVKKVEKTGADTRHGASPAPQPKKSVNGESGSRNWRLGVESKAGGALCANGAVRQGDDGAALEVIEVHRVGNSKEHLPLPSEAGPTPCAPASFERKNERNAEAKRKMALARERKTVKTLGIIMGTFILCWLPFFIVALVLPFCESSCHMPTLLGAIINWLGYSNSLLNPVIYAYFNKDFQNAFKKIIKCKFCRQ

CN(C)C(=O)N[C@H]1CC[C@H](CCN2CCN(c3cccc(Cl)c3Cl)CC2)CC1
Emax (cAMP; agonist; TR-FRET; CHO): 95%

Clc1ccc2c(C3CCN(CCc4c[nH]c5ccccc45)CC3)c[nH]c2c1
inhibition (ligand displacement; radioligand; 10 µM): 99%

COCc1c(-c2cc3cc(C)cc(OC)c3s2)c2c(N)ncnn2c1CN1CCNC(=O)C1
inhibition (ligand displacement; radioligand; 10 µM): 8%

CCN(CC)CCCC[C@H](NC(=O)[C@H](CC(C)C)NC(=O)[C@H](C)NC(=O)[C@H](Cc1ccccc1)NC(=O)c1ccc(C(C)(C)C)cc1)C(=O)N[C@@H](CO)C(=O)OC
remaining binding (ligand displacement; radioligand; 10 µM): 81.3%

COCCc1ccc(-c2c(C)nc3c(N4CCOCC4)ccnn23)cn1
inhibition (ligand displacement; 10 µM): 22.9%

CCNCCc1c[nH]c2ccc(OC)cc12
Emax (calcium signal; agonist): ~70%

CC(C)N1CCC[C@H]1CNC(=O)c1cn(C2CCCC2)c(=O)c2c1c1ccccc1n2C
inhibition (ligand displacement; radioligand; 10 µM): 3%

CNC(=O)Nc1ccc2c(c1)[C@]1(CC2)OC(=O)N(CC(=O)N(Cc2ccc(F)cc2)[C@@H](C)C(F)(F)F)C1=O
inhibition (ligand displacement; 10 µM): 4.17%
